# Shown are actives, neighbours in structure and some others; about 6.4% of the full set was active somewhere.
# EBV gp42 block = blocks Epstein-Barr virus glycoprotein 42 binding; AID 1085; Q1HVG2; Fluorescence polarization binding assay, mP read-out; actives 0.42% (n = 220,000); inhibition, % (tested at 21.74 µM); in the data active = inhibition above about 50%
# Target sequence (Q1HVG2 whole entry, looked up): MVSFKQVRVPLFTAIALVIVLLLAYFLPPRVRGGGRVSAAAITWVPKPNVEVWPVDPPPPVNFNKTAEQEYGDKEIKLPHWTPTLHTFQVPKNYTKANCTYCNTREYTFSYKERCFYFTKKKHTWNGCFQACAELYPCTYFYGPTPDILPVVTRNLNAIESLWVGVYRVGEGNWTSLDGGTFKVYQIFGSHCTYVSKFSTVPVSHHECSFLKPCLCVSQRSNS
# TbMetRS inhib = Trypanosoma brucei MetRS inhibition; purified T. brucei MetRS, ATP depletion, Kinase-Glo luminescence; inhibition, % at 11.9 µM; actives 0.4% (n = 360,000);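 active = inhibition above a per-plate cutoff of the control wells' mean inhibition plus 3 SD, cut at about 5.5% in these data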;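 note: 0% = DMSO wells median and 100% = median of wells with control inhibitor compound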
#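 Dosing: 11.9 µM compound single dose, 0.9% DMSO; Assay system: purified T. brucei MetRS enzyme; Measured by: Kinase-Glo luciferase luminescence reporting remaining unconsumed ATP; Schedule: 15 min plus 2 h at 25 °C.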
# WT yeast gro inh = growth inhibition of WT yeast, mitochondrial fusion screen. actives 2.1% (n = 190,000). mitochondrial fusion phenotypic screen, WT strain. AID 1362. inhibition, % at 10 µM; in the data active = inhibition above about 58%; tested in S. cerevisiae
# MPTP block = permeability transition pore inhibition; isolated mouse mitochondria, Ca2+ swelling absorbance, 30 min; actives 1.4% (n = 360,000); inhibition, % at 10 µM;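 active = inhibition of 50% or more, scaled per plate between neutral and stimulator controls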;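 note: 0% = DMSO wells given calcium and 100% = 1 mM EGTA wells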
# CHOP inhibitor = inhibitors of CHOP induction in ER stress response; CHO-K1 CHOP-promoter luciferase, tunicamycin-induced, 15-18 h; inhibition, % at 10 µM; actives 3.8% (n = 220,000); AID 2732;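 active = compounds that reduced the stress-induced luciferase reporter signal by more than about 70% of percent inhibition, limit read from the data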;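 note: 0% = tunicamycin plus vehicle and 100% = wells without tunicamycin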
# NR3A LBD binder = NR3A (human) ligand-binding domain modulation; actives 2.5% (n = 340,000); Tm shift relative to glycine control, % at 25 µM; NR3A LBD differential scanning fluorimetry, Tm shift; 0% = protein alone, 100% = glycine-bound protein;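 active = melting temperature shift of at least 10% of the positive control shift, at one fixed dose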
# Starred values were filed as active, the others as inactive; . = not tested or not shown.
SMILES,EBV gp42 block,TbMetRS inhib,WT yeast gro inh,MPTP block,CHOP inhibitor,NR3A LBD binder
O=C(Nc1cccc(NC(=O)c2ccccc2Cl)c1)c1ccc(F)cc1,.,-1,.,1,.,2
CCOC(=O)c1ccc(NS(=O)(=O)c2c(N)n(C)c(=O)n(C)c2=O)cc1,.,0,.,1,.,-1
NS(=O)(=O)c1cnccc1Nc1cccc(Br)c1,.,0,.,2,.,2
Cc1ccc(C)c(N/C=C(\C#N)c2nc3ccccc3o2)c1,.,-1,.,3,.,0
C=CCNC(=S)N1CCN(Cc2ccc3c(c2)OCO3)CC1,.,0,.,-1,.,0
Cn1cc(Cc2ccc(C(=O)N3CCCCC3)cn2)c2ccccc21,.,-1,.,-2,.,.
Cc1ccc(C)c(-n2nnnc2SCC(=O)c2ccc3c(c2)NC(=O)CO3)c1,-16,0,48,4,81*,-3
CCN(CC)S(=O)(=O)c1cc([N+](=O)[O-])ccc1N=Nc1c(O)[nH]c2ccccc12,-36,0,5,10,75*,18*
O=C(NC(=S)Nc1ccc2c(c1)OCCO2)c1cccc(Br)c1,3,0,37,2,-23,-7
Cc1[nH]c(C)c(S(=O)(=O)Nc2ccc(F)cc2Cl)c1C(=O)N1CCCC1,.,3,.,-1,.,-3
COc1ccc(N2C(=O)C(Cl)=C(N3CCN(Cc4ccccc4)CC3)C2=O)cc1,6,0,-4,2,78*,1
O=C(Nc1ccc(NC(=O)C2CCCCC2)cn1)c1ccco1,-5,-1,0,0,23,16*
CC1(C)CC(c2nc(-c3ccccc3)cs2)CCS1 (configuration not stated),-11,-1,61*,3,46,10*
O=C1C2ON(c3ccc(Cl)cc3)C(c3ccco3)C2C(=O)N1c1ccccc1 (configuration not stated),-9,0,-4,-1,74*,-14
c1ccc2c(c1)nc(N1CCOCC1)c1ccccc12,-3,0,-3,1,49,-1
C=CCN=C1S/C(=C\N(C)C)C(=O)N1S(=O)(=O)c1ccc(C)cc1,.,0,.,-2,.,12*
COC(=O)c1c(NC(=O)c2ccc(C(=O)c3ccccc3)cc2)sc2c1CC(C)(C)NC2(C)C,.,0,.,2,.,.
COc1cc(NC(=O)CSc2nnc3n2C(C)(C)Cc2ccccc2-3)cc(OC)c1,-11,-1,-38,4,15,2
O=C(O)c1sccc1Oc1ccc(NS(=O)(=O)c2ccc(Cl)cc2)cc1,.,0,.,0,.,0
O=C(Cn1ncc2c1-c1ccccc1OC2)N1CCN(Cc2ccc3c(c2)OCO3)CC1,-15,-1,10,-2,77*,-3
CCOC(=O)CSC1=N/C(=C\c2cc(OC)c(OC)c(OC)c2)C(=O)N1C,-6,0,5,2,11,-3
Cc1ccsc1C1C=C(c2cccc(Br)c2)Nc2ncnn21 (configuration not stated),94*,0,-1,-2,11,-4
O=c1c(O)c(-c2cc(O)c(O)c(O)c2)oc2cc(O)cc(O)c12,.,5,.,6,-8,27*
CC(=O)Oc1ccc2cc(-c3cccnc3)c(=O)oc2c1,.,0,.,2,.,0
C=CC[n+]1c(-c2ccc(C)cc2)csc1Nc1ccc(NC(C)=O)cc1,-2,0,9,-1,85*,0
SMILES,EBV gp42 block,TbMetRS inhib,WT yeast gro inh,MPTP block,CHOP inhibitor,NR3A LBD binder
COc1ccc(NC(=O)COc2ncnc3ccccc23)cc1S(=O)(=O)N1CCOCC1,-9,-1,-13,-2,-7,1
CCOP(=O)(OCC)c1nc(-c2cccc3ccccc23)oc1NCCc1ccc(OC)cc1,-2,0,70*,1,60,16*
Cc1cc(O)c(C(C)C)cc1NC(=O)Nc1ccc([N+](=O)[O-])cc1,.,0,.,15,.,-3
c1ccc(COc2ncnc3c2ncn3CCCNCc2ccc3c(c2)OCO3)cc1,.,0,.,1,.,-1
O=C(NNC(=S)NC(=O)c1ccco1)c1ccc(NC(=O)c2ccccc2)cc1,0,0,-27,-2,30,0
C(=C\c1ccccc1)/C=N/Nc1nc2ccccc2s1,-2,-1,32,8,49,-4
O=C1c2ccccc2C(=O)C12OC2c1ccc(Cl)cc1Cl (configuration not stated),-16,-1,17,-1,88*,0
